Source: ChEMBL document CHEMBL3739413, “Discovery of substituted-2,4-dimethyl-(naphthalene-4-carbonyl)amino-benzoic acid as potent and selective EP4 antagonists” (Bioorg Med Chem Lett, 2016)
Values after ≈ are worked out from the molar mass of the structure shown. Each block holds one compound with its values, some of them ahead of it.

Experiments:
[1] = molecular target: T1, Prostaglandin E2 receptor EP4 subtype (Homo sapiens, UniProt P35408); assay: Antagonist activity at EP4 receptor in human whole blood assessed as reversal of inhibition of PGE2 mediated LPS-induced TNF alpha production pretreated for 30 mins using 3,3',5,5' tetramethylbiphenyl-4,4'-diamine substrate measured after 20 to 24 hrs by immunoassay; format: tissue-based
How it was run: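 Pooled heparinized blood from volunteer donors (no NSAIDs or celecoxib for 48 h, no glucocorticoids for 2 weeks). Compounds added in triplicate as 7-point curves from DMSO stocks at 100× final, preincubated 30 min at 37 °C under 5% CO2. Stimulated with LPS ± PGE2 (final 10 nM), incubated 20–24 h, plasma TNFα read by ELISA at A450–A650. IC50 from sigmoidal fit, reported as geometric mean ± SD.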

[2] = Drug metabolism in rat hepatic microsomes; format: ADME, Microsome; conditions: liver microsomes, read-out: Drug metabolism
[3] = Aqueous solubility of the compound at pH 6; format: physicochemical; conditions: aqueous medium
[4] = Drug metabolism in human hepatic microsomes; format: ADME, Microsome; conditions: liver microsomes, read-out: Drug metabolism
[5] = molecular target: T1, Prostaglandin E2 receptor EP4 subtype; assay: Antagonist activity at human EP4 receptor
[6] = molecular target: T1, Prostaglandin E2 receptor EP4 subtype; assay: Antagonist activity at human EP4 receptor in HEK293 cells assessed as inhibition of PGE2-induced cAMP accumulation; format: functional, cell-based
How it was run: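 HEK293 cells; functional readout was inhibition of PGE2-induced cAMP accumulation. IC50 reported ± SEM, with number of experiments.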

[7] = molecular target: T1, Prostaglandin E2 receptor EP4 subtype; assay: Potency index, ratio of IC50 for CJ-023423 to IC50 for test compound against EP4 receptor in human whole blood; format: tissue-based
Cytochrome P450 2C19 = Cytochrome P450 2C19 (Homo sapiens, UniProt P33261); assay: Inhibition of CYP2C19 (unknown origin); format: ADME
[8] = molecular target: T2, Prostaglandin E2 receptor EP1 subtype (Homo sapiens, UniProt P34995); assay: Antagonist activity at human EP1 receptor
T2 sequence (P34995 whole entry): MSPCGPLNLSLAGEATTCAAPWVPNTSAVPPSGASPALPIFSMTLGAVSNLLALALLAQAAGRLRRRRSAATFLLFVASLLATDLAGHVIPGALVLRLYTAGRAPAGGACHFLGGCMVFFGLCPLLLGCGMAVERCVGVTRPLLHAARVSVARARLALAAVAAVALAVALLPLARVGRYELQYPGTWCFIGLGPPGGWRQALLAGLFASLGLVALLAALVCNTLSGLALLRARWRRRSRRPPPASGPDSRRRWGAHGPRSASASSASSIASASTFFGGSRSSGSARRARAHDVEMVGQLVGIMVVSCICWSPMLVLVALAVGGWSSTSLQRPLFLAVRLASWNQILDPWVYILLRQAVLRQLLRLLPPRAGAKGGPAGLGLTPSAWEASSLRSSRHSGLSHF

[9] = Clearance in rat at 1 mg/kg, iv; format: ADME, organism-based; conditions: in vivo
How it was run: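 Rat dosed intravenously at 1 mg/kg.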

[10] = Drug metabolism in rat hepatic microsomes incubated for 30 mins in presence of NADPH; format: ADME, Microsome; conditions: liver microsomes, read-out: Drug metabolism
How it was run: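 Compound incubated 30 min with rat liver microsomes and NADPH; percent metabolized reported.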

[11] = molecular target: Prostaglandin E2 receptor EP2 subtype (Homo sapiens, UniProt P43116); assay: Antagonist activity at human EP2 receptor
Cytochrome P450 2D6 = Cytochrome P450 2D6 (Homo sapiens, UniProt P10635); assay: Inhibition of CYP2D6 (unknown origin); format: ADME
[12] = Oral bioavailability in rat at 5 mg/kg; format: ADME, organism-based; conditions: in vivo
[13] = Tmax in rat at 5 mg/kg, po; format: ADME, organism-based; conditions: in vivo
Cytochrome P450 2B6 = molecular target: T3, Cytochrome P450 2B6 (Homo sapiens, UniProt P20813); assay: Inhibition of CYP2B6 (unknown origin); format: ADME
T3 sequence (P20813 whole entry): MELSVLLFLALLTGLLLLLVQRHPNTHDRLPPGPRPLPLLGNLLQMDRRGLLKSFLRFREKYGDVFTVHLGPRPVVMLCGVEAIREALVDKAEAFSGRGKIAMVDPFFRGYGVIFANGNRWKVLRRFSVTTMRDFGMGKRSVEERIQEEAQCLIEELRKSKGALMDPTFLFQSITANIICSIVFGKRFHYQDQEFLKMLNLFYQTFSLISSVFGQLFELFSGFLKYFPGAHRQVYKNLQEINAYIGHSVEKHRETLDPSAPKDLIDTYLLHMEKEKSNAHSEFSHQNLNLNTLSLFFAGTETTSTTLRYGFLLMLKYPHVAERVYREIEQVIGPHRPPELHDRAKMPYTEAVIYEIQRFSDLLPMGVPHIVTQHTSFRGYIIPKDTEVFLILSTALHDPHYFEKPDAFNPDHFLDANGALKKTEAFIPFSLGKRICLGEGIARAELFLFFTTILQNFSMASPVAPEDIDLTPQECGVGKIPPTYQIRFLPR

Cytochrome P450 2C8 = molecular target: T4, Cytochrome P450 2C8 (Homo sapiens, UniProt P10632); assay: Inhibition of CYP2C8 (unknown origin); format: ADME
T4 sequence (P10632 whole entry): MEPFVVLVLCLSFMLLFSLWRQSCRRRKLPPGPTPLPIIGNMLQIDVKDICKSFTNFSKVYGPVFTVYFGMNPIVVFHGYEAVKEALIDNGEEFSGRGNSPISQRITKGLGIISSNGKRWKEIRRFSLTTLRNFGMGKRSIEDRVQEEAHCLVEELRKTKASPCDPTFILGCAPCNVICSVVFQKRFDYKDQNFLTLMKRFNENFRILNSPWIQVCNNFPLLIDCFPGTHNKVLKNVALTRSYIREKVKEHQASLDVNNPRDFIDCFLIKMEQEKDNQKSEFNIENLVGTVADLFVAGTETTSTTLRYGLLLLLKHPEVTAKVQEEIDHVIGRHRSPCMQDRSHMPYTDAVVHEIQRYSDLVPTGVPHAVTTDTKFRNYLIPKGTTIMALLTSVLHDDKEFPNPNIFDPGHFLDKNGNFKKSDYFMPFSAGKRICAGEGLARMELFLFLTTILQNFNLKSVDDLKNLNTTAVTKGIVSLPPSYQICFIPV

[14] = Ratio of Cmax in rat to IC50 for EP4 in human whole blood
[15] = Cmax in rat at 5 mg/kg, po; format: ADME, organism-based; design: dose 5 mg/kg, route oral; conditions: in vivo
Cytochrome P450 1A2 = molecular target: T5, Cytochrome P450 1A2 (Homo sapiens, UniProt P05177); assay: Inhibition of CYP1A2 (unknown origin); format: ADME
T5 sequence (P05177 whole entry): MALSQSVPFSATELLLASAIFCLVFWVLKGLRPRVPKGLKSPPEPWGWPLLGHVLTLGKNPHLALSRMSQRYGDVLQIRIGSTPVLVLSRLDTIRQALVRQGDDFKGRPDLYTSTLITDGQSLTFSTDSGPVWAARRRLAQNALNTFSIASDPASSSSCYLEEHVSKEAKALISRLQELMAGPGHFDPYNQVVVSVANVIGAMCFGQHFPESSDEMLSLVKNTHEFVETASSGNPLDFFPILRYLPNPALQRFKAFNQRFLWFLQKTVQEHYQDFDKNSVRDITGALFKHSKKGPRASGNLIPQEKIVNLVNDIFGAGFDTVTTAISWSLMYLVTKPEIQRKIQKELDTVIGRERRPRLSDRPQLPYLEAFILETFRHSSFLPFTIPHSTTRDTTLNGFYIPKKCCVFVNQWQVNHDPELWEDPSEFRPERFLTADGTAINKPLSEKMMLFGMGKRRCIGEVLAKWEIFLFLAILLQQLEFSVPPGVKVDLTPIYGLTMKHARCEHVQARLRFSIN

Cytochrome P450 2C9 = Cytochrome P450 2C9 (Homo sapiens, UniProt P11712); assay: Inhibition of CYP2C9 (unknown origin); format: ADME
[16] = molecular target: T6, Prostaglandin E2 receptor EP3 subtype (Homo sapiens, UniProt P43115); assay: Antagonist activity at human EP3 receptor
T6 sequence (P43115 whole entry): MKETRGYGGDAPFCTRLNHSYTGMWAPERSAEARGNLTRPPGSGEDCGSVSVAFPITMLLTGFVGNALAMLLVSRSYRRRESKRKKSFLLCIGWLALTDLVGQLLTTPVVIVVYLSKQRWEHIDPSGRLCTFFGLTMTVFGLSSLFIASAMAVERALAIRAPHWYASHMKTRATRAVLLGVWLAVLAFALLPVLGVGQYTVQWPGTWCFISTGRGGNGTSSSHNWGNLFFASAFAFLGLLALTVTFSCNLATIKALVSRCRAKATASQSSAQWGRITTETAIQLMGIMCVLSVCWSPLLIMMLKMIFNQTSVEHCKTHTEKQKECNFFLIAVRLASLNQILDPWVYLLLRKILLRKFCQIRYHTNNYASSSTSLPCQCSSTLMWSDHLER

Cytochrome P450 3A4 = Cytochrome P450 3A4 (Homo sapiens, UniProt P08684); assay: Inhibition of CYP3A4 (unknown origin); format: ADME
Sequence of Cytochrome P450 3A4 (P08684 whole entry): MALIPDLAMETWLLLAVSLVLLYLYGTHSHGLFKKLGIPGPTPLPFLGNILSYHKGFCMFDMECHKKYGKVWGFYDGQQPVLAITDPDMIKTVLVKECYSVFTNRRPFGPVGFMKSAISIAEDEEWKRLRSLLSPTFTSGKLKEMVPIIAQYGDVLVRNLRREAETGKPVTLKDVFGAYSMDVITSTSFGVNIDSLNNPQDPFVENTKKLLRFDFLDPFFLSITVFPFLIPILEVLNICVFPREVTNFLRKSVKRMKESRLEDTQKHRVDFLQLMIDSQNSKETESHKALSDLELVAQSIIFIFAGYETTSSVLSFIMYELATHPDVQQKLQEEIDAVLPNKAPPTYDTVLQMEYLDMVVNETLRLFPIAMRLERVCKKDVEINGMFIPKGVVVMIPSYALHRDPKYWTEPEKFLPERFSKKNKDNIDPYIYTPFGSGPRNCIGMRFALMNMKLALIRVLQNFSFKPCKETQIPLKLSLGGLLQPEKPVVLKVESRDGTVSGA

T1 sequence (P35408 whole entry): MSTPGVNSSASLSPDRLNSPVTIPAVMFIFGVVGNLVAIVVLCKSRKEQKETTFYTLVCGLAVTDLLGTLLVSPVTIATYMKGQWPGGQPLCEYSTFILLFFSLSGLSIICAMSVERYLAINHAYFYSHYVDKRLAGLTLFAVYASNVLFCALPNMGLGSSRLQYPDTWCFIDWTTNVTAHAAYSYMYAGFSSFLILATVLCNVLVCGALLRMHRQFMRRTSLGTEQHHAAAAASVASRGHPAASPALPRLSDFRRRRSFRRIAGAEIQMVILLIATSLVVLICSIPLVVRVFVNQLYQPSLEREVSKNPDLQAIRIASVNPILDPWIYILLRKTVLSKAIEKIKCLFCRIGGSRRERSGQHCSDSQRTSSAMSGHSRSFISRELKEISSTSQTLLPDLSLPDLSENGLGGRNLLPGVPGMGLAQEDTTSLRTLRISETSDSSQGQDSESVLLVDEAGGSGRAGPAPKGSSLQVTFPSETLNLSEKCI
Sequence of Prostaglandin E2 receptor EP2 subtype (P43116 whole entry): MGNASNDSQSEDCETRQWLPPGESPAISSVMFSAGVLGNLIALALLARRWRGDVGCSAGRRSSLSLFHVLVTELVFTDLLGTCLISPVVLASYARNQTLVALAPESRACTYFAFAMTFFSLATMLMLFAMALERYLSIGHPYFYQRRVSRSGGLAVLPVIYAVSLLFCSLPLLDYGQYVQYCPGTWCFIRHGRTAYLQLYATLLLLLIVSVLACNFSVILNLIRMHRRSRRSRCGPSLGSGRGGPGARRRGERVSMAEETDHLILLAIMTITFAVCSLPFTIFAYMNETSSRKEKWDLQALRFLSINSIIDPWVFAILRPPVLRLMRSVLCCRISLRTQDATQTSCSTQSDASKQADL
Sequence of Cytochrome P450 2D6 (P10635 whole entry): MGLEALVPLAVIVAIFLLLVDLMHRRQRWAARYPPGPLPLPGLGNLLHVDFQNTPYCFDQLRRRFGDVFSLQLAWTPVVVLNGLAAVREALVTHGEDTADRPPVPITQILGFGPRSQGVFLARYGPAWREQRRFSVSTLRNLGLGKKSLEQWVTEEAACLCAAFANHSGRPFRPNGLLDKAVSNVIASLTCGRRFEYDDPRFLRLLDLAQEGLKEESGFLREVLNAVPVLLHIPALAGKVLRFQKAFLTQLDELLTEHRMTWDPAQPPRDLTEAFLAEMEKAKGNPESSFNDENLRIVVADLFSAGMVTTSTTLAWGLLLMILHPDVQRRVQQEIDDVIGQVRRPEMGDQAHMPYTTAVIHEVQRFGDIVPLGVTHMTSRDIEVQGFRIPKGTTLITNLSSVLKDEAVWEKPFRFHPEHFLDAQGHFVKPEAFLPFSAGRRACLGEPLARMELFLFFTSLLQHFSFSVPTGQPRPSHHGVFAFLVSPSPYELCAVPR
Sequence of Cytochrome P450 2C9 (P11712 whole entry): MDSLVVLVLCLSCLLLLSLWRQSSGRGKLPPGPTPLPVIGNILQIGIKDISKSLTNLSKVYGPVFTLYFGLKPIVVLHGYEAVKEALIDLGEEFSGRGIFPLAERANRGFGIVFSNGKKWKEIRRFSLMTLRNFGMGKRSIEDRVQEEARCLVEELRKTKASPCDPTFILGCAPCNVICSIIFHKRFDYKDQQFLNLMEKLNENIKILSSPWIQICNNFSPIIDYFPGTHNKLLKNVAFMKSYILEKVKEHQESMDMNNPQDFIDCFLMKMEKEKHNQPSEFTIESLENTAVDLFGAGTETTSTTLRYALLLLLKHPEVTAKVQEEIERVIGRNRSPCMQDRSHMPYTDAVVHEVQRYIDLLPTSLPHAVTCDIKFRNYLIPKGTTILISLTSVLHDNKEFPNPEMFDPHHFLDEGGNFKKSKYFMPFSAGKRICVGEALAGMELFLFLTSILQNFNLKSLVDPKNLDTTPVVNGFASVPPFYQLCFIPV
Sequence of Cytochrome P450 2C19 (P33261 whole entry): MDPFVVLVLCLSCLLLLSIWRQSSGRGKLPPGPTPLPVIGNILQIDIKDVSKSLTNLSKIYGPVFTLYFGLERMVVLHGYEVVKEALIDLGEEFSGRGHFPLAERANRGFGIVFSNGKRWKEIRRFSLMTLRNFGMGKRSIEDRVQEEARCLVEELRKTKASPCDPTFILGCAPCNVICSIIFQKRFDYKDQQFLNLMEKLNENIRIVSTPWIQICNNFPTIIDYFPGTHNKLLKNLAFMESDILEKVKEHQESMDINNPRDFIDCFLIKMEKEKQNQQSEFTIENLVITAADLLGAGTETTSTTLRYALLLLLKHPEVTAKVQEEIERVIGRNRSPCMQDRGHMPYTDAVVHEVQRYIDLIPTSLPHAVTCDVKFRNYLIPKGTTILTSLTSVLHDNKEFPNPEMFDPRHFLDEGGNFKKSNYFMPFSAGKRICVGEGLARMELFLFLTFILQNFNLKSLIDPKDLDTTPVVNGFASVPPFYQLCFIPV

Compound: Cc1cccc(C)c1NC(=O)c1cc(-c2ccccc2)nc2ccccc12
IC50 [1]: > 30 µM | metabolised [2]: 64% | solubility [3]: < 1 µg/mL | metabolised [4]: 71% | Ki [5]: 0.512 µM | IC50 [6]: 0.128 µM

Compound: CCc1nc2c(C)nc(C)cc2n1-c1ccc(CCNC(=O)NS(=O)(=O)c2ccc(C)cc2)cc1 [GRAPIPRANT]
IC50 [1]: 1.52 µM | metabolised [2]: 5% | solubility [3]: 977 µg/mL (≈ 1990 µM) | metabolised [4]: 2%

Compound: Cc1ccc(C(=O)O)c(C)c1NC(=O)c1cc(-c2ccccc2)cc2ccccc12
IC50 [1]: 0.577 µM | Ki [5]: 0.00672 µM | IC50 [6]: 0.00565 µM

Compound: Cc1cccc(C)c1NC(=O)c1cc(-c2ccc(C(=O)O)cc2)nc2ccccc12
IC50 [1]: > 30 µM | Ki [5]: > 19.2 µM | IC50 [6]: > 25 µM

Compound: Cc1cc(C(=O)O)cc(C)c1NC(=O)c1cc(-c2ccccc2)cc2ccccc12
IC50 [1]: 0.623 µM | Ki [5]: 0.00804 µM | IC50 [6]: 0.00348 µM

Compound: Cc1cc(C(=O)O)cc(C)c1NC(=O)c1cc(-c2ccccc2)nc2ccccc12
IC50 [1]: 1.98 µM | Ki [5]: 0.0392 µM | IC50 [6]: 0.0112 µM

Stronger by IC50 [1], values ahead:

IC50 [1]: 0.136 µM | Ki [5]: 0.00354 µM | IC50 [6]: 0.00111 µM
Compound: Cc1cc(C(=O)O)cc(C)c1NC(=O)c1cc(-c2cccc(CO)c2)cc2ccccc12

IC50 [1]: 0.312 µM | Ratio IC50 [7]: > 5 | Ki [5]: 0.017 µM | IC50 [6]: 0.0052 µM
Compound: Cc1ccc(C(=O)O)c(C)c1NC(=O)c1cc(-c2cccc(CO)c2)nc2ccccc12

IC50 [1]: 0.243 µM | IC50 (Cytochrome P450 2C19): > 10 µM | IC50 [8]: > 25 µM | Ki [8]: > 19.5 µM | clearance [9]: 1.9 mL/min/kg | metabolised at 0.5 h [10]: 7% | IC50 [11]: 3.7 µM | Ki [11]: 2.8 µM | IC50 (Cytochrome P450 2D6): > 10 µM | bioavailability [12]: 100% | Tmax [13]: 60 min | IC50 (Cytochrome P450 2B6): > 10 µM | IC50 (Cytochrome P450 2C8): > 10 µM | Cmax [15]: 10900 ng/mL | IC50 (Cytochrome P450 1A2): > 10 µM | Ki [5]: 0.00349 µM | IC50 [6]: 0.00362 µM | IC50 (Cytochrome P450 2C9): > 10 µM | IC50 [16]: > 25 µM | Ki [16]: > 17.5 µM | IC50 (Cytochrome P450 3A4): > 10 µM
Compound: Cc1ccc(C(=O)O)c(C)c1NC(=O)c1cc(-c2cccc(Cl)c2)cc2ccccc12
Ratio [14]: 104

IC50 [1]: 0.501 µM | clearance [9]: 59.6 mL/min/kg | metabolised at 0.5 h [10]: < 1% | bioavailability [12]: 3% | Tmax [13]: 15 min | Cmax [15]: 42.3 ng/mL | Ki [5]: 0.0523 µM | IC50 [6]: 0.00308 µM
Compound: Cc1cc(C(=O)O)cc(C)c1NC(=O)c1cc(-c2cccc(CO)c2)nc2ccccc12
Ratio [14]: 0.2

IC50 [1]: 0.0062 µM | clearance [9]: 23.8 mL/min/kg | metabolised at 0.5 h [10]: < 1% | Ratio IC50 [7]: > 250 | bioavailability [12]: 6% | Tmax [13]: 15 min | Cmax [15]: 85.7 ng/mL | Ki [5]: 0.00198 µM | IC50 [6]: 0.00242 µM
Compound: Cc1ccc(C(=O)O)c(C)c1NC(=O)c1cc(-c2cccc(CO)c2)cc2ccccc12
Ratio [14]: 33
